{"source": "paper PMC5497724", "about": "(Cancer Science, 2017)", "key": {"[1]": {"test_system": "HT1080 cells", "assay": "Western blot analysis of PI3K pathway and histone acetylation", "format": "cell-based, human", "details": "3 h", "in_short": "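HT1080 cells in RPMI-1640 with 10% FBS were handled as in the proliferation assay: 8 × 10³ cells seeded, 24 h at 37°C. Cells were treated 3 h with test compound (in DMSO) at various concentrations. Reference treatments were 2.5 μM SAHA, 1 μM GDC-0941 or both. Western blots probed phospho-AKT (Ser473, Thr308), AKT, phospho-S6, S6, acetyl-histone H3 and β-actin.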"}, "[2]": {"details": "SCID mice, 4.4 mg/kg i.v.; 40% ethanol, 5% PEG 400, 55% normal saline; cited from earlier work"}, "[3]": {"details": "rats, given orally; cited from earlier work"}}}
{"smiles": "CS(=O)(=O)N1CCN(Cc2cc3nc(-c4cccc5[nH]ncc45)nc(N4CCOCC4)c3s2)CC1", "note": "[GDC0941]", "values": [{"measurement": "phosphorylation of AKT and S6 (Western blot)", "setting": "[1]", "value": "inhibited the phosphorylation of AKT and S6 ribosomal protein"}]}
{"smiles": "O=C(CCCCCCC(=O)Nc1ccccc1)NO", "note": "[SAHA, Suberoylanilidehydroxamic acid]", "values": [{"measurement": "acetylation of histone H3 (Western blot)", "setting": "[1]", "value": "promoted acetylation of histone H3"}]}
{"smiles": "C/C=C1\\NC(=O)[C@H]2CSSCC/C=C/[C@H](CC(=O)N[C@H](C(C)C)C(=O)N2)OC(=O)[C@H](C(C)C)NC1=O", "note": "[FK228, Romidepsin]", "values": [{"measurement": "AUC", "setting": "[2]", "value": 1123, "unit": "ng·h/mL"}, {"measurement": "drug levels after oral dosing vs i.v.", "setting": "[3]", "value": "lower and more erratic drug levels than i.v. treatment"}]}
